DNMT1 inh: human DNMT1 methyltransferase inhibitors, primary screen, biochemical, molecular beacon, fluorescence, HinP1I cleavage, uHTS. AID 588458, 2011. DNA (cytosine-5)-methyltransferase 1 (Homo sapiens), P26358. 360,000 tested, 0.83% active. inhibition (reported as % activation of signal), % at 10 µM; in the data active = inhibition above about 50%
SUMO1-SIM PPI: modulators of SUMO1 protein-protein interactions, primary screen, biochemical, uHTS; inhibition, % at 20 µM; SUMO1 binding to a labelled peptide, TR-FRET, 1 h; Small ubiquitin-related modifier 1 (Homo sapiens), P63165; 360,000 tested, 0.33% active; AID 602429, 2012; in the data active = inhibition above about 37%
Target sequence (P63165 whole entry, looked up): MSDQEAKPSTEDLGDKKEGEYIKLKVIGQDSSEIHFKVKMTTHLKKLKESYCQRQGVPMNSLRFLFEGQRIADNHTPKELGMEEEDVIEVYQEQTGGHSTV
NS3 helicase inh: inhibitors of HCV NS3 helicase, primary screen, biochemical, Cy5 molecular beacon fluorescence; Hepatitis C virus NS3 helicase; NS3 helicase DNA unwinding; inhibition, % at 10.9 µM; 290,000 tested, 0.56% active;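 active = inhibition above the mean of all tested compounds plus 3 SD, set per campaign, cut at about 35% in these data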;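 note: 0% = DMSO wells and 100% = thioflavine S control wells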
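System: HCV NS3 helicase fragment; control set: DMSO and thioflavine S; technique: Cy5 fluorescence at 0 and 60 min, beacon hairpin quenching; reagent: beacon DNA duplex substrate plus ATP; replicates: singlicate; schedule: 1 h reaction at 25 °C, ATP-initiated; medium: MOPS buffer pH 6.5 with MgCl2, DTT, Tween20, BSA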
UHRF1 binding: UHRF1 methylated DNA binding inhibitors, primary screen, counter-screen for MBD2 inhibitor project, biochemical, TR-FRET, human UHRF1, single concentration; inhibition, % at 4.4 µM; 370,000 tested, 0.75% active; UHRF1 binding to methylated oligo; in the data active = inhibition above about 21%;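 note: UHRF1 SRA domain binding a hemimethylated CpG hairpin DNA probe; 0% = median of test compound wells and 100% = reference inhibitor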
Pemphigus Ab inh: inhibitors of pemphigus antibody binding to DSG3, primary screen, biochemical, bead-based, flow cytometry, scFv-GFP. DSG3-coupled beads, scFv-anti-DSG3-GFP binding; hits give low values. 310,000 tested, 0.48% active. binding (percent of control), % at 10 µM;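 active = binding more than 3 SD below its plate's average and above zero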;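 note: hits lower antibody fragment binding to DSG3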
MBD2 DNA inh: inhibitors of MBD2 binding to methylated DNA, primary screen, biochemical, TR-FRET, DNA-binding domain, human. AID 686964, 2013. Methyl-CpG-binding domain protein 2 (Homo sapiens), Q9UBB5. 370,000 tested, 0.31% active. inhibition, % at 4.4 µM. MBD2 binding to methylated oligonucleotide; in the data active = inhibition above about 13%
Target sequence (Q9UBB5 whole entry, looked up, the tested form may be a part): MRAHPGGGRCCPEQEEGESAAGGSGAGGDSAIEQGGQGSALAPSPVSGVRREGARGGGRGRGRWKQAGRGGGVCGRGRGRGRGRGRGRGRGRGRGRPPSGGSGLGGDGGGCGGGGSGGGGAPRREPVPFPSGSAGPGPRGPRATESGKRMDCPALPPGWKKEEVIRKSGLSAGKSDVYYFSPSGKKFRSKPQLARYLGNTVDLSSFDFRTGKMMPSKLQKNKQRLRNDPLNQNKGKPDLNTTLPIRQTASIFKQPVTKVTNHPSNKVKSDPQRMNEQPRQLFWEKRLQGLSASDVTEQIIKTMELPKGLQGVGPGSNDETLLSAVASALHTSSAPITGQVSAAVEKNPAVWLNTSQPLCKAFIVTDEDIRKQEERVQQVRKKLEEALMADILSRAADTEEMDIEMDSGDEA
Starred values were filed as active, the others as inactive; ? = inconclusive; nt = not tested or not shown. The list is not random: actives were taken first. Their share in the collection is about 2.5%.

SMILES	DNMT1 inh	SUMO1-SIM PPI	NS3 helicase inh	UHRF1 binding	Pemphigus Ab inh	MBD2 DNA inh
COc1ccc2nc(C)cc(N/N=C/c3ccc(F)cc3)c2c1	55*	-4	-43	-12	174	4
Cc1cc(CN2CCCC(CO)(Cc3cccc(Cl)c3)C2)n[nH]1 (stereo not given)	0	11	9	24*	108	3
CCC(=O)c1ccc(OCC(=O)Nc2nc(C)cs2)cc1	3	2	nt	-1	123	0
O=C(O)CC1CCC(=C(Cl)Cl)C1 (stereo not given)	25	3	1	1	97	-2
O=C(O)c1ccccc1-c1c2cc(I)c(=O)c(I)c-2oc2c(I)c(O)c(I)cc12	34	69*	nt	0	86	-4
O=C(NC1CCCN(Cc2ccc(Cl)cc2)C1)c1cccc(N2CCCC2=O)c1 (stereo not given)	1	4	-1	-1	103	5
CCOC(=O)c1ccc(NC(=O)CCN2C(=O)C3CC=CCC3C2=O)cc1 (stereo not given)	0	6	nt	1	102	7
Cc1c(C(=O)Nc2ccc(OCc3ccccc3)cc2)cccc1[N+](=O)[O-]	6	1	-11	6	39*	9
Cn1cnc2cc(NCc3ccc(Cl)cc3)ccc21	-1	-3	-2	-2	98	3
C#CCOCCOCCOCCNc1nc(N2CCN(C(=O)CCCCCCCCCCNC(=O)Cn3cc(CCCCCN)nn3)CC2)nc(N2CCN(C(=O)CCCCCCCCCCNC(=O)[C@H]([C@@H](C)CC)n3cc(CCCCN=C(N)N)nn3)CC2)n1	-32	39*	nt	nt	152	nt
COc1ccc(C(CNC(=O)c2ccc(S(=O)(=O)N3CC(C)CC(C)C3)cc2)N(C)C)cc1 (stereo not given)	2	-2	nt	3	92	9
COc1cccc(C=NN(C)c2c([N+](=O)[O-])cc(C(F)(F)F)cc2[N+](=O)[O-])c1O	-9	-25	nt	-1	nt	4
Nc1cccc(-c2nc3cc(S(=O)(=O)c4ccc5oc(-c6cccc(N)c6)nc5c4)ccc3o2)c1	-8	5	5	2	77*	6
CC(CCC(C)C(C)(C)C)[C@@H]1CC[C@H]2C3C[C@H](OS(O)(=S)=S)[C@H]4C[C@H](OS(O)(=S)=S)[C@@H](OS(O)(=S)=S)C[C@]4(C)[C@H]3CC[C@]12C (stereo not given in full) (tested in a mixture with another compound)	-167	45*	nt	nt	100	nt
CC(C)NC(=O)N(C)C[C@@H]1OCc2cn(nn2)CCCC(=O)N([C@@H](C)CO)C[C@H]1C	nt	nt	nt	2	nt	-1
COc1ccc(N(C)C(=O)Cn2c(=O)oc3ccccc32)c(OC)c1	1	1	14	-1	101	-5
COc1cc(-c2cc(OC)c(O)c(OC)c2)cc(OC)c1O	0	-5	nt	1	123	0
COc1cc(NC(=O)CN2C(=O)COc3ccc(S(=O)(=O)N4CCCCC4)cc32)cc(OC)c1	-4	24	-10	-2	nt	3
COc1ccc(C(=O)N(CN2CCCC2=O)c2ccc(C)cc2)cc1	-4	2	-1	-3	99	1
CNC(=O)CN(C)S(=O)(=O)c1ccc(F)cc1	6	-2	-3	-1	79*	0
Cc1cc(C)c2nc(-c3ccccn3)cc(C(=O)Nc3ccc(S(=O)(=O)Nc4onc(C)c4C)cc3)c2c1	68*	14	-15	nt	nt	nt
CCCOc1cccc(C(=O)NCCCNC(=O)c2ccccn2)c1	1	2	-6	48*	nt	0
COc1ccc(C(C[N+](=O)[O-])c2c(C)[nH]n(-c3ccccc3)c2=O)cc1 (stereo not given)	-2	14	-13	16	?	13
CC(C)CN(C(=O)COC(=O)c1cnc(Cl)c(Cl)c1)c1c(N)n(Cc2ccccc2)c(=O)[nH]c1=O	2	3	nt	0	97	-3
CCn1c(CNc2ccc(F)cc2)nnc1SCC(=O)OC1CCCCC1	-5	-1	4	3	102	0
SMILES	DNMT1 inh	SUMO1-SIM PPI	NS3 helicase inh	UHRF1 binding	Pemphigus Ab inh	MBD2 DNA inh
Cc1cc2cc(CNC(=O)Cc3cccs3)ccc2n1C	-11	-20	nt	nt	64*	nt
Cn1c(SCC#N)nnc1-c1cnccn1	5	2	10	1	102	6
Fc1ccccc1CSc1nc2ncccc2[nH]1	-1	3	5	6	108	9
C=C[C@H]1CN2CCC1C[C@H]2[C@H](O)c1ccnc2ccc(OC)cc12 (stereo not given in full)	1	-3	-1	-2	nt	1
CSc1sccc1/C=N/O	2	3	6	0	109	1
O=[N+]([O-])c1cccc(/C=C/c2ccc3cccc(O)c3n2)c1	2	-3	-2	-2	94	-4
Cc1onc(-c2ccccc2)c1C(=O)N1CCCC1	1	-1	10	3	111	1
O=C(/C=C/c1ccc([N+](=O)[O-])cc1)OCC(=O)N1CCCC1	18	-39	nt	0	77*	4
CCCCc1cc(=O)oc2cc(C)cc(OCC(=O)Nc3ccccn3)c12	7	-6	2	8	3.8*	9
COc1cccc(NC(=O)c2cccc(C)c2[N+](=O)[O-])c1	0	-5	1	62*	100	-2
Cc1cc(-c2cc(NC=O)c3ncc(-c4cccc(C(=O)NCCN(C)C)c4)n3c2)cc(C)c1O	-4	48*	nt	6	nt	-1
CN1/C(=C/C=C(C#N)C#N)C=Cc2ccccc21	-1	57*	-2	8	82	1
COc1ccc(C2=Nn3c(nnc3-c3ccccc3Cl)SC2)cc1OC1CCOC1 (stereo not given)	-3	-12	nt	-2	74*	-3
O=C(O)c1ccc(N/N=C/c2ccc(-c3cccc(Cl)c3)o2)cc1	1	6	-8	-1	99	0
CC(C)(C)c1ccc(S(=O)(=O)O/N=C2/CCCCC2c2ccc([N+](=O)[O-])cc2[N+](=O)[O-])cc1 (stereo not given)	3	-31	4	2	109	-2
Cc1c(C(=O)N2CCN(CCc3ccccn3)CC2)oc2ccc(Cl)cc12	1	-4	-3	-1	nt	2
c1ccc(-c2cc(N3CCCCCC3)n[nH]2)cc1	-23	2	-28	-8	98	-12
CCN(CCO)c1ncnc2c1sc1nc(C(C)C)c3c(c12)CC(C)(C)OC3	0	-4	-1	1	102	-2
CC(C)NC(=O)c1c(CSc2ccccc2)noc1C(=O)NCc1ccccc1	-3	2	nt	22*	100	-2
O=C(COc1ccc2ccccc2c1)Nc1ccc(Cc2ccncc2)cc1	-7	-2	-8	-1	37*	2

Compound activity deposited in PubChem by several laboratories.
